Experimental data published in ChEMBL document CHEMBL1122726, “Analogues of platelet activating factor (PAF). 1. Some modifications of the alkoxy chain” (J Med Chem, 1984).
pEC50: −log10 of the molar value.

How the values were obtained:
[1] = Ratio = (MABP / platelet EC50 ) x 10 E -8; format: functional
How it was run: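 Intravenous dose lowering MABP by 50 mmHg in spontaneously hypertensive rats, divided by the EC50 for aggregation of rabbit platelet-rich plasma, then multiplied by 10^-8.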

[2] = species: Oryctolagus cuniculus; test: Tested for maximum aggregation units at specified molar concentration; format: functional
How it was run: (§1)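 Platelet-rich plasma from citrated cardiac-puncture blood of unanesthetized male New Zealand white rabbits, low-speed spin. Count adjusted with platelet-poor plasma, within 350000-600000/µL. 450 µL PRP plus 50 µL compound stock solution. EC50 taken as the concentration giving 50% of that compound's own maximum aggregation, from the mean dose-response curve of experiments with two to six replicates per dose. Maximum aggregation given in aggregation units at the stated molar concentration.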

[3] = test system: Rattus norvegicus; test: Tested for the dose needed to decrease mean arterial blood pressure (MABP) 50 mmHg in male rats, iv; format: functional
How it was run: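 Spontaneously hypertensive rats, arterial and venous catheters tunneled subcutaneously and exteriorized at the neck, studied at least 16 h after surgery while held in restraining cages. Compound dissolved in saline or 10-25% ethanol in saline, given as a rapid iv bolus at 1 mL/kg followed by a flush. Pressure read at 1-min intervals for 15 min after dosing. Maximum MABP change per rat, averaged per dose. Least-squares regression, solved for a −50 mmHg response.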

[4] = species: Rattus norvegicus; test: Tested for the molar concentration required to cause 50% of maximum aggregation; format: functional, organism-based; how it was run: as §1
[5] = species: Oryctolagus cuniculus; test: Tested for the molar concentration required to cause 50% of maximum aggregation
[6] = species: Oryctolagus cuniculus; test: Tested for maximum aggregation units at specified molar concentration; g= No response; format: functional; how it was run: as §1

SMILES | Ratio [1] | Max platelet response [2] | Dose [3] [µg/kg] | pEC50 [4] | pEC50 [5] | Max platelet response [6]
CCCCCCCCCCCCCCCCCC(COP(=O)([O-])OCC[N+](C)(C)C)OC(C)=O (configuration not stated) | 1.15 | 31 | 357.3 | 5.51 |  | 
CCCCCCCCCCCCCCCCCCOCC(COP(=O)([O-])OCC[N+](C)(C)C)OC(C)=O (configuration not stated) | 1.98 | 79 | 3.17 |  | 7.80 | 
CCCCCCCCCCCCCCCCc1ccccc1OCC(COP(=O)([O-])OCC[N+](C)(C)C)OC(C)=O (configuration not stated) |  |  |  |  | < 5.00 | No response
CCCCCCCCCCCCCCc1cccc(OCC(COP(=O)([O-])OCC[N+](C)(C)C)OC(C)=O)c1 (configuration not stated) | 0.1 | 70 | 0.43 |  | 7.36 | 
CCCCCCCCCCCCCCc1ccc(OCC(COP(=O)([O-])OCC[N+](C)(C)C)OC(C)=O)cc1 (configuration not stated) | 2.37 | 80 | 12.56 |  | 7.28 | 
CCCCCCCCCCCCCCCCOCC(COP(=O)([O-])OCC[N+](C)(C)C)OC(C)=O (configuration not stated) [PLATELET ACTIVATING FACTOR] | 0.56 | 71 | 1.25 |  | 7.65 | 
